According to ChEMBL document CHEMBL4689842, “EUbOPEN Chemogenomics Library wave 1” (2021):
“And” between values parts separate entries of the source, which are not always exact repeats. Identical values can stand only once.

System: HEK-293T
Test: Multiplex assay against HEK293T;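 as to Population Tubulin-Different-Phenotype (%): share of the cells with healthy nuclei that show this phenotype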
Format: toxicity, cell-based
Conditions: human, 10 µM, compound concentration 10 uM
In short: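 Live cells were stained at seeding with Hoechst33342, BioTracker Green Microtubule Cytoskeleton Dye, MitoTracker Red and Annexin V Alexa Fluor 680, then imaged on a CQ1 microscope at 37°C and 5% CO2 after compound addition. CellPathfinder machine-learning gating split cells into Hoechst high-intensity objects or normal cells. Normal cells were split into healthy, pyknosed or fragmented nuclei, and pyknosed cells into mitotic or apoptotic. Tubulin, mitochondrial-mass and membrane-permeability phenotypes are per cents of healthy-nucleus cells.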

Structure (SMILES): Cn1c(-c2csc(C3CCN(CC4=NC5N=CC=CC5N4)CC3)n2)nc2ccccc21 (stereo not given) [BAY-070]
- Population Apoptotic (%) (12 h, replicate 1): 19% and 14%
- Population Fragmented Nuclei (%) (12 h, replicate 1): 25% and 9%
- Population Healthy Nuclei (%) (12 h, replicate 1): 48% and 56%
- Population Hoechst High Intensity Objects (%) (12 h, replicate 1): 16% and 14%
- Population Membrane Permeable-Phenotype (%) (12 h, replicate 1): 5% and 3%
- Population Mitochondria Different-Phenotype (%) (12 h, replicate 1): 5% and 8%
- Population Mitotic Cells (%) (12 h, replicate 1): 80% and 85%
- Population Normal (%) (12 h, replicate 1): 83% and 85%
- Population Pyknosed Nuclei (%) (12 h, replicate 1): 26% and 33%
- Population Tubulin-Different-Phenotype (%) (12 h, replicate 1): 7% and 10%
- Total Cell Count (12 h, replicate 1): 591 and 756
- Population Apoptotic (%) (12 h, replicate 2): 15% and 10%
- Population Fragmented Nuclei (%) (12 h, replicate 2): 3% and 6%
- Population Healthy Nuclei (%) (12 h, replicate 2): 82% and 88%
- Population Hoechst High Intensity Objects (%) (12 h, replicate 2): 5% and 2%
- Population Membrane Permeable-Phenotype (%) (12 h, replicate 2): 1%
- Population Mitochondria Different-Phenotype (%) (12 h, replicate 2): 21%
- Population Mitotic Cells (%) (12 h, replicate 2): 84% and 89%
- Population Normal (%) (12 h, replicate 2): 94% and 97%
- Population Tubulin-Different-Phenotype (%) (12 h, replicate 2): 14% and 5%
- Total Cell Count (12 h, replicate 2): 1063 and 1470
- Population Apoptotic (%) (24 h, replicate 1): 15% and 24%
- Population Fragmented Nuclei (%) (24 h, replicate 1): 10% and 21%
- Population Healthy Nuclei (%) (24 h, replicate 1): 63% and 62%
- Population Hoechst High Intensity Objects (%) (24 h, replicate 1): 9% and 10%
- Population Membrane Permeable-Phenotype (%) (24 h, replicate 1): 6%
- Population Mitochondria Different-Phenotype (%) (24 h, replicate 1): 7% and 4%
- Population Mitotic Cells (%) (24 h, replicate 1): 84% and 75%
- Population Normal (%) (24 h, replicate 1): 90% and 89%
- Population Pyknosed Nuclei (%) (24 h, replicate 1): 25% and 16%
- Total Cell Count (24 h, replicate 1): 694 and 578
- Population Apoptotic (%) (24 h, replicate 2): 9% and 17%
- Population Fragmented Nuclei (%) (24 h, replicate 2): 14% and 5%
- Population Healthy Nuclei (%) (24 h, replicate 2): 83% and 87%
- Population Hoechst High Intensity Objects (%) (24 h, replicate 2): 2% and 5%
- Population Membrane Permeable-Phenotype (%) (24 h, replicate 2): 5%
- Population Mitochondria Different-Phenotype (%) (24 h, replicate 2): 1% and 11%
- Population Mitotic Cells (%) (24 h, replicate 2): 90% and 82%
- Population Normal (%) (24 h, replicate 2): 97% and 94%
- Total Cell Count (24 h, replicate 2): 2202 and 1248
